Many of the other results were omitted from the sample, so hits are more common in it than they were.
E-sel inducer – E-selectin induction on HUVECs. AID 686992. hit rate 0.37% among 260,000. P16581. HUVEC E-selectin immunofluorescence imaging; normalized: neutral wells 0, TNF-alpha wells 100. activation, % at 7.58 µM;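 active = mean E-selectin-positive cell signal at least 10% of the positive control, reached in at least 60% of replicates, without over 20% cell loss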
Target sequence (P16581 whole entry, looked up): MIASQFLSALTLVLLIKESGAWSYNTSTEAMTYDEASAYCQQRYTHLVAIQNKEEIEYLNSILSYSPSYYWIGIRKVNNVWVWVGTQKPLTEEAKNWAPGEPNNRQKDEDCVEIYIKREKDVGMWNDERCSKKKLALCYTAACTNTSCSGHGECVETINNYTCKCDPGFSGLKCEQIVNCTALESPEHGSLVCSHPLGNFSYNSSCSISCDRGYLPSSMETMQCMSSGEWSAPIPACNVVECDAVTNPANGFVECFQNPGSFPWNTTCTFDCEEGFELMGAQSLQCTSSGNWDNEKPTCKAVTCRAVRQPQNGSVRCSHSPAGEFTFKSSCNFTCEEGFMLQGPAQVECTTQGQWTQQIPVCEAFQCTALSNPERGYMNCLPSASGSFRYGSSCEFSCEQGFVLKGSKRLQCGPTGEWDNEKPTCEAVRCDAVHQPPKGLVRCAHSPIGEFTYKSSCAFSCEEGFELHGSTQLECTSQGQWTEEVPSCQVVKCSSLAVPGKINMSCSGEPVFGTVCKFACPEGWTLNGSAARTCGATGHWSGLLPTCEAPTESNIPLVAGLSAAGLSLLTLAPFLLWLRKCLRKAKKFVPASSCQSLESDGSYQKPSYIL
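System: HUVEC / Compound: single concentration / Signal: immunofluorescence imaging / Read-out: percent E-selectin-positive cells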
Active calls of the source: *; ! = not confirmed by another sample.

SMILES | E-sel inducer
O=C(O)c1c(C(=O)O)c(-c2ccc(Cl)c(Cl)c2)n2c1CSC2 | 58.4*
O=C(C[C@@H]1C=C[C@H](NC(=O)NC2CCCCC2)[C@@H](CO)O1)NCc1ccccc1 | -0.2
COC(=O)c1sc2nc(SCC(=O)N(C)c3ccccc3)n(N)c(=O)c2c1C | 154.0*
COc1ccc(S(=O)(=O)N2CCN(C(=O)C3COc4ccccc4O3)CC2)cc1 (configuration not stated) | -1.1
COc1ccc(S(=O)(=O)N(C)C[C@@H]2Oc3c(NC(=O)c4cc(C)nn4C)cccc3C(=O)N([C@@H](C)CO)C[C@@H]2C)cc1 | -0.1
CCCCN(C(=S)NC(=O)c1ccccc1)c1c(N)n(Cc2ccccc2)c(=O)[nH]c1=O | 40.4*
O=C(C[C@H]1CC[C@H](NC(=O)Nc2ccccc2F)[C@H](CO)O1)NCc1ccc(-c2ccccc2)cc1 | 0.4
C[C@@H]1CN([C@@H](C)CO)S(=O)(=O)c2ccc(-c3ccccc3)cc2O[C@@H]1CN(C)S(C)(=O)=O | 0.4
C[C@@H]1CN([C@@H](C)CO)C(=O)c2cc(C#Cc3cccnc3)cnc2O[C@@H]1CN(C)C(=O)CC1CC1 | 0.6
C[C@H]1CN([C@@H](C)CO)C(=O)c2cccc(NC(=O)c3ccc(-c4nccs4)cc3)c2O[C@H]1CN(C)Cc1ccccc1 | 0.5
O=C(C[C@@H]1C=C[C@@H](NC(=O)Nc2ccccc2)[C@H](CO)O1)NCc1ccccn1 | -1.4
COc1cccc(S(=O)(=O)N2CC[C@@H]3[C@H]2c2cc(Br)ccc2N[C@@H]3CO)c1 | -0.7
O=C(C[C@H]1C[C@@H]2c3cc(NC(=O)Nc4ccc(F)cc4)ccc3O[C@@H]2[C@H](CO)O1)NC1CCCCC1 | -0.3
O=[N+]([O-])c1ccc(N=Nc2c(O)[nH]c3ccc(F)cc23)cc1 | 4.9
COCCCN(C(=S)NC(=O)C(C)(C)C)c1c(N)n(Cc2ccccc2)c(=O)[nH]c1=O | -0.2
CO[C@@H]1CN(C)C(=O)c2ccc(NS(=O)(=O)c3ccccc3C)cc2OC[C@H](C)N(S(C)(=O)=O)C[C@H]1C | -0.3
COc1cccc(C2CCCCN(C)C2=O)c1 (configuration not stated) | -0.4
C[C@@H]1CN([C@H](C)CO)C(=O)c2cc(-c3ccncc3)cnc2O[C@H]1CN(C)C(=O)NC1CCCC1 | -0.5
CCCn1c(CCl)nc2cc(S(=O)(=O)N3CCOCC3)ccc21 | 0.2
CCN(C(=O)CSc1nnc2ccccn12)c1c(N)n(Cc2ccccc2)c(=O)[nH]c1=O | 0.6
Cc1cccc(C)c1OCc1cc(C(=O)NC2CCC2)no1 | 0.2
C[C@@H]1CN([C@H](C)CO)C(=O)c2ccccc2-c2ccccc2CO[C@@H]1CN(C)S(=O)(=O)c1ccc(F)cc1 | -0.2
O=C(CN(Cc1ccccc1)C(=O)CNS(=O)(=O)c1ccc(F)cc1)NCc1ccco1 | -0.5
CCC(=O)N1CC2(C1)[C@H](c1ccc(-c3ccc(C)cc3)cc1)[C@@H](CO)N2S(=O)(=O)CC | -0.2
C[C@@H]1CN([C@H](C)CO)C(=O)c2cccc(NC(=O)c3ccc(-c4nccs4)cc3)c2O[C@@H]1CN(C)Cc1ccc(Oc2ccccc2)cc1 | 3.7
SMILES | E-sel inducer
O=C(O)CC1C(=O)NCCN1Cc1cccs1 (configuration not stated) | 84.8*
C[C@@H]1CN([C@@H](C)CO)C(=O)Cc2cc(NC(=O)NC3CCCCC3)ccc2O[C@@H]1CN(C)S(=O)(=O)c1cccs1 | 0.1
C[C@@H]1CN([C@H](C)CO)C(=O)c2cc(NC(=O)C3CCCCC3)ccc2O[C@H]1CN(C)C(=O)Nc1ccc2c(c1)OCO2 | 176.9*
C=CCN(C(=O)c1csnn1)C(C(=O)NC1CCCCC1)c1ccccc1 (configuration not stated) | 31.5*
O=C(COC(=O)COc1ccc(Br)cc1)NCCC1=CCCCC1 | 0.7
O=C(CCCCCNC(=O)c1ccccc1Br)N=Nc1c(O)[nH]c2ccccc12 | 88.1*
CCOC(=O)c1sc(NC(=O)CN2C(=O)C3CC=CCC3C2=O)nc1C (configuration not stated) | 150.5*
CCN(CC)CCN(C(=O)Cn1nnc(-c2ccc(C)o2)n1)C(C(=O)NC(C)(C)C)c1cccs1 (configuration not stated) | 127.6*
COc1ccc(NC(=O)Nc2cccc3c2O[C@@H](CN(C)C(=O)Nc2ccccc2)[C@@H](C)CN([C@H](C)CO)C3=O)cc1 | -0.3
O=C(NCC[C@H]1CC[C@@H](NS(=O)(=O)c2ccc(Cl)cc2)[C@@H](CO)O1)Nc1ccc(F)cc1 | -0.6
O=C(CN1CCCCC1)N=Nc1c(O)[nH]c2ccccc12 | 1.7
C[C@@H]1CN([C@H](C)CO)S(=O)(=O)c2ccc(-c3ccccc3)cc2O[C@H]1CN(C)C(=O)c1ccc2c(c1)OCO2 | -0.3
CC(C)Sc1nc2c(cnn2-c2ccccc2)c(=O)[nH]1 | 0.0
CCOC(=O)CC1C(=O)NCCN1Cc1cccs1 (configuration not stated) | 0.0
Cc1c(C(=O)NCc2ccco2)oc2ccc(Br)cc12 | 1.2
CNc1ccccc1C(C)(C)c1cc(-c2cccc(Br)c2)no1 | 83.6*
Cc1noc(C)c1S(=O)(=O)N(C)C[C@@H]1OCCCC[C@@H](C)Oc2ccc(NC(=O)NC3CCCCC3)cc2C(=O)N([C@H](C)CO)C[C@H]1C | 0.3
O=C(C[C@H]1C=C[C@H](NC(=O)CN2CCOCC2)[C@H](CO)O1)NC1CCCCC1 | -0.1
CCCN(C)C[C@@H]1Oc2cc(-c3ccccc3C)ccc2S(=O)(=O)N([C@@H](C)CO)C[C@@H]1C | 1.1
CC(=O)N1CCN(C(=O)c2ccco2)CC1 | 3.0
O=C(c1ccco1)N1CCN(C(=O)c2ccco2)CC1 | -0.1
CCS(=O)(=O)Nc1ccc2c(c1)C(=O)N(C)C[C@@H](OC)[C@H](C)CN(C(=O)COC)[C@H](C)CO2 | -0.1
Cc1noc(C)c1NC(=O)N(C)C[C@@H]1Oc2ccc(NS(=O)(=O)c3cccs3)cc2C(=O)N([C@@H](C)CO)C[C@H]1C | -7.4
CO[C@H]1CN(C)C(=O)c2cc(NC(=O)NC(C)C)ccc2OC[C@H](C)N(Cc2cncnc2)C[C@H]1C | 0.5
COc1ccc2c3c(n(C)c2c1)[C@H](CO)N(C(=O)Nc1ccc(F)cc1)CC31CN(Cc2cccnc2)C1 | -0.5
SMILES | E-sel inducer
O=C(C1CC1)N1CC[C@@H]2[C@@H](CO)Nc3ccc(C#Cc4ccc(F)cc4)cc3[C@@H]21 | 3.8
C[C@H](CO)N1C[C@H](C)[C@@H](CN(C)C(=O)Nc2cccc3ccccc23)Oc2c(NS(=O)(=O)c3ccc(Cl)cc3)cccc2C1=O | 0.3
C[C@@H]1CN([C@@H](C)CO)C(=O)c2cccc(NC(=O)c3ccc(-c4nccs4)cc3)c2O[C@H]1CN(C)Cc1ccc(Oc2ccccc2)cc1 | 71.0*
Cc1ccc(S(=O)(=O)Nc2ccc3c(c2)C(=O)N([C@H](C)CO)C[C@H](C)[C@H](CN(C)S(=O)(=O)c2cn(C)cn2)OCCCC[C@@H](C)O3)cc1 | -0.1
Cc1ccc(S(=O)(=O)N[C@@H]2CC[C@@H](CCNC(=O)c3ccc4c(c3)OCO4)O[C@@H]2CO)cc1 | -1.0
C[C@H](CO)N1C[C@H](C)[C@H](CN(C)C(=O)Nc2ccccc2)OCCCC[C@H](C)Oc2ccc(NS(=O)(=O)c3cn(C)cn3)cc2C1=O | -0.1
C[C@H]1CN([C@@H](C)CO)C(=O)Cc2cc(NC(=O)Nc3ccccc3)ccc2O[C@H]1CN(C)C(=O)Nc1cccc2ccccc12 | -0.2
O=C(C1CC1)N1[C@@H](CO)[C@@H](c2ccccc2)C12CN(Cc1cccc(Cl)c1)C2 | -0.1
